Results published in ChEMBL document CHEMBL1134388, “Nonpeptide cholecystokinin-2 receptor agonists” (J Med Chem, 2001).
Calls of active or inactive are those of the source. The calls are words filed in the database; no cut-off is given here.

How the values were obtained:
[1] = organism: Mus musculus; assay: Charecterization of agonist response of ligand in mouse stomach bioassay; format: functional
[2] = organism: Mus musculus; assay: Charecterization of agonist response of ligand in mouse stomach bioassay measured as affinity of L-365260; format: functional
[3] = biological target: T1, Gastrin/cholecystokinin type B receptor (Mus musculus) (UniProt P56481); assay: Antagonistic activity against CCK2 receptor in mouse cortex assay using [125 I]-BH-CCK-8S; format: functional, tissue-based
T1 sequence (whole entry): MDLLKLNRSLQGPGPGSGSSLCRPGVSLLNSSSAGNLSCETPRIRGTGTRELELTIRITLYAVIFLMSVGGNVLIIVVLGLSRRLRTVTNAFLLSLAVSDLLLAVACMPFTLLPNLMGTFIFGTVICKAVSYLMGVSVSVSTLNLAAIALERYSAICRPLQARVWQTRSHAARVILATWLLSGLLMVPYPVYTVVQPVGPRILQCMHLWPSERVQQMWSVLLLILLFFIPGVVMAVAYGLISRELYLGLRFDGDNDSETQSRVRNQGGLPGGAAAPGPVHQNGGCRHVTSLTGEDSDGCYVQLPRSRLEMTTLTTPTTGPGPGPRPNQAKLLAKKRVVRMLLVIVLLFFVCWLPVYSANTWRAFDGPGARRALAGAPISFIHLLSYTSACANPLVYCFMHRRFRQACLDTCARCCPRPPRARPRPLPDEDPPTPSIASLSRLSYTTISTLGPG
Summary of the method: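 Radioligand competition binding to CCK2 sites in mouse cerebral cortex homogenates against 20 pM [125I]BH-CCK-8S; pKB reported as mean ± SEM from at least three separate experiments.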

[4] = organism: Mus musculus; assay: Effect on acid secretion was determined in isolated,lumen-perfused immature mouse stomach; Acid secretion; format: functional
Summary of the method: (§1)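 Isolated, lumen-perfused mouse stomach; compound applied alone and acid secretion observed, scored as present or absent. Tested as bis(N-methyl-D-glucamine) salts.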

[5] = biological target: T2, Gastrin/cholecystokinin type B receptor (Rattus norvegicus) (UniProt P30553); assay: Antagonistic activity against CCK2 receptor in rat stomach; format: functional, tissue-based
T2 sequence (whole entry): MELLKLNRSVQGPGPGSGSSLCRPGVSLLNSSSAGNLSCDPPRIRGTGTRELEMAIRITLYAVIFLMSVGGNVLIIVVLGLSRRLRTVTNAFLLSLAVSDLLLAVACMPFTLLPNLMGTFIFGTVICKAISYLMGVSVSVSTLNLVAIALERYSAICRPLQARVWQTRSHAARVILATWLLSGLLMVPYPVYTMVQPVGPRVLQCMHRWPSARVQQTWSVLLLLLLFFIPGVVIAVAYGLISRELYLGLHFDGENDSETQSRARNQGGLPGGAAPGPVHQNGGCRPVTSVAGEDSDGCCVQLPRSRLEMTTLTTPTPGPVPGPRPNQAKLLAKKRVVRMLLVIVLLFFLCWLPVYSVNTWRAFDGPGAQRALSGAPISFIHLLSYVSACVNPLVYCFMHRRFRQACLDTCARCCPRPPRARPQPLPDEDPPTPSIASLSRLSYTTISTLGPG

[6] = organism: Mus musculus; assay: Effect on acid secretion was determined in isolated,lumen-perfused immature mouse stomach; No acid secretion; format: functional; summary of the method: as §1

SMILES	pA50 [1]	Kb ([2]; read-out: pA2 (converted)) [nM]	pKB [3]	Acid secretion [4]	pKB [5]	pKB [2]	Acid secretion [6]
CSCC[C@H](NC(=O)[C@H](Cc1c[nH]c2ccccc12)NC(=O)CCNC(=O)OC(C)(C)C)C(=O)N[C@@H](CC(=O)O)C(=O)N[C@@H](Cc1ccccc1)C(N)=O [PENTAGASTRIN]	7.73	9.77					
Cn1ccc2cc(C(=O)N[C@@H](Cc3ccccc3)C(=O)Nc3cc(C(=O)O)cc(C(=O)O)c3)c(C(=O)NCC34CC5CC(CC(C5)C3)C4)cc21 (stereo in doubt; 4) [listing 1 of 2 here]			9.43	Active	8.99		
Cn1ccc2cc(C(=O)N[C@@H](Cc3ccccc3)C(=O)Nc3cc(C(=O)O)cc(C(=O)O)c3)c(C(=O)NCC34CC5CC(CC(C5)C3)C4)cc21 (stereo in doubt; 4) [listing 2 of 2 here]	8.69					7.02	
O=C(O)c1cc(NC(=O)[C@H](Cc2ccccc2)NC(=O)c2cc3[nH]ccc3cc2C(=O)NCC23CC4CC(CC(C4)C2)C3)cc(C(=O)O)c1			7.87		9.26		inactive
Cn1cnc2cc(C(=O)N[C@@H](Cc3ccccc3)C(=O)Nc3cc(C(=O)O)cc(C(=O)O)c3)c(C(=O)NCC34CC5CC(CC(C5)C3)C4)cc21			7.6	Active	8.95		
CCCCn1ccc2cc(C(=O)NCC34CC5CC(CC(C5)C3)C4)c(C(=O)N[C@@H](Cc3ccccc3)C(=O)Nc3cc(C(=O)O)cc(C(=O)O)c3)cc21			7.52	Active	6.86		
CCCCn1ccc2cc(C(=O)N[C@@H](Cc3ccccc3)C(=O)Nc3cc(C(=O)O)cc(C(=O)O)c3)c(C(=O)NCC34CC5CC(CC(C5)C3)C4)cc21			8.44	Active	7.35		
Cn1ccc2cc(C(=O)NCC34CC5CC(CC(C5)C3)C4)c(C(=O)N[C@@H](Cc3ccccc3)C(=O)Nc3cc(C(=O)O)cc(C(=O)O)c3)cc21	7.94		8.36	Active	8.57		
Cn1ccc2cc(C(=O)N[C@@H](Cc3ccccc3)C(=O)Nc3cc(C(=O)O)cc(C(=O)O)c3)c(C(=O)NCC34CC5CC(CC(C5)C3)C4)cc21 (stereo in doubt; 3) [listing 1 of 2 here]	8.4					7.04	
CC(=O)n1ccc2cc(C(=O)N[C@@H](Cc3ccccc3)C(=O)Nc3cc(C(=O)O)cc(C(=O)O)c3)c(C(=O)NCC34CC5CC(CC(C5)C3)C4)cc21			8.74		8.72		
Cn1ccc2cc(C(=O)N[C@@H](Cc3ccccc3)C(=O)Nc3cc(C(=O)O)cc(C(=O)O)c3)c(C(=O)NCC34CC5CC(CC(C5)C3)C4)cc21 (stereo in doubt; 3) [listing 2 of 2 here]			8.42	Active	9.8		
O=C(O)c1cc(NC(=O)[C@H](Cc2ccccc2)NC(=O)c2cc3cc[nH]c3cc2C(=O)NCC23CC4CC(CC(C4)C2)C3)cc(C(=O)O)c1			8.96		9.9		
